Legend:
[1] = Oral bioavailability in Beagle dog measured up to 24 hrs by LC-MS analysis; format: ADME, organism-based, Canis lupus familiaris; conditions: in vivo
Cytochrome P450 1A2 = biological target: T1, Cytochrome P450 1A2 (Homo sapiens, UniProt P05177); assay: Induction of CYP1A2 in human hepatocytes at > 123 ng/ml using phenacetin as substrate incubated for 60 mins by LC-MS/MS analysis; format: ADME, cell-based, Hepatocyte; conditions: 1 h
T1 sequence (P05177 whole entry): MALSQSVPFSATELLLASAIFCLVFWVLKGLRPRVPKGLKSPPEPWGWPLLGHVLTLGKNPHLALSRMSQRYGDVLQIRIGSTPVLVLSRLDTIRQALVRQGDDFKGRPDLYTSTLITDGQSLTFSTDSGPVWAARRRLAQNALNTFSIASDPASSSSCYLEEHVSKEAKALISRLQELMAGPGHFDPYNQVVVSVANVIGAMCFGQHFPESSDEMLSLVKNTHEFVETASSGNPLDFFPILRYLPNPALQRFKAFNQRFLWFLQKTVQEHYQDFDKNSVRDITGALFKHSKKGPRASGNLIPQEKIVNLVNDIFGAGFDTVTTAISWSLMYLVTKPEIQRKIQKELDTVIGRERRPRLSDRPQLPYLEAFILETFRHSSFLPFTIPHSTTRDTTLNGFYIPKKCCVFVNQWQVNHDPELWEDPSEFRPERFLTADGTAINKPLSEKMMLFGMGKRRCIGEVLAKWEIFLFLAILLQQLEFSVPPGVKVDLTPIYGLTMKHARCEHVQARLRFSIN

[2] = Clearance in Wistar rat at 0.3 mg/kg, iv measured up to 24 hrs by LC-MS analysis; format: ADME, organism-based; conditions: in vivo
In short: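 Rats dosed iv at 0.3 mg/kg; blood clearance determined.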

[3] = Volume of distribution at steady state in iv dosed Wistar rat measured up to 24 hrs by LC-MS analysis; format: ADME, organism-based; conditions: in vivo, read-out: Vdss
In short: (§1)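 Three animals per species and strain received an intravenous dose. Steady-state volume of distribution (L/kg) was derived from the blood concentration–time profile, alongside blood clearance and terminal half-life.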

[4] = biological target: T2, Guanylate cyclase soluble subunit alpha-1 (Rattus norvegicus) (UniProt P19686); assay: Activation of recombinant rat sGC alpha1 subunit expressed in CHO cells assessed as induction of [32P-cGMP] formation using alpha-[32P-GTP] as substrate measured after 6 mins by luminescence assay; format: cell-based; conditions: filed as activator
T2 sequence (whole entry): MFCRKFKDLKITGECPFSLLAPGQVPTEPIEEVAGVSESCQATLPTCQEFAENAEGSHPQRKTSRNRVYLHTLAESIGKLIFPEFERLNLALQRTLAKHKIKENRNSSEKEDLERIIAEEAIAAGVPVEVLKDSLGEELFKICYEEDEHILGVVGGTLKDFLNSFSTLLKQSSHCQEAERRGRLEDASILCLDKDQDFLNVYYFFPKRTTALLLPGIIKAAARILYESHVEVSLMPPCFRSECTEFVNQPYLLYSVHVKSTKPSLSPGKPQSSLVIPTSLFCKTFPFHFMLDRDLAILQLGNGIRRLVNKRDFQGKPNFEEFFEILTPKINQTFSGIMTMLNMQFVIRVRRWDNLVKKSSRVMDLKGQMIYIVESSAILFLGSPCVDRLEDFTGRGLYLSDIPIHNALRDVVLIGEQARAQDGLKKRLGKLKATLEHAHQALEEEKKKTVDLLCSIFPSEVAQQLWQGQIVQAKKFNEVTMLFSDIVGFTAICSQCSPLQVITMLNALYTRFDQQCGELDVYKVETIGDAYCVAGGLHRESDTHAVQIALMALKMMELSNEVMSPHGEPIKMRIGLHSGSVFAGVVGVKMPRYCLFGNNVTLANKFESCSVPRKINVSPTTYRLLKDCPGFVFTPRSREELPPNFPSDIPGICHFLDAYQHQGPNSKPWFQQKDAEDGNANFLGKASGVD

[5] = Volume of distribution at steady state in iv dosed cynomolgus monkey measured up to 24 hrs by LC-MS analysis; format: ADME, organism-based, Macaca fascicularis; conditions: in vivo, read-out: Vdss; in short: as §1
[6] = Oral bioavailability in Wistar rat measured up to 24 hrs by LC-MS analysis; format: ADME, organism-based; conditions: in vivo
[7] = Plasma clearance in iv dosed Beagle dog measured up to 24 hrs by LC-MS analysis; format: ADME, organism-based, Canis lupus familiaris
[8] = Induction of CYP3A4 in human hepatocytes using phenacetin as substrate incubated for 60 mins by LC-MS/MS analysis; conditions: 1 h
[9] = Half life in iv dosed cynomolgus monkey measured up to 24 hrs by LC-MS analysis; format: ADME, organism-based, Macaca fascicularis; conditions: in vivo
[10] = Volume of distribution at steady state in iv dosed Beagle dog measured up to 24 hrs by LC-MS analysis; format: ADME, organism-based, Canis lupus familiaris; conditions: in vivo, read-out: Vdss; in short: as §1
[11] = Oral bioavailability in cynomolgus monkey measured up to 24 hrs by LC-MS analysis; format: ADME, organism-based, Macaca fascicularis; conditions: in vivo
[12] = Plasma clearance in iv dosed cynomolgus monkey measured up to 24 hrs by LC-MS analysis; format: ADME, organism-based, Macaca fascicularis
[13] = Half life in iv dosed Beagle dog measured up to 24 hrs by LC-MS analysis; format: ADME, organism-based, Canis lupus familiaris; conditions: in vivo
[14] = biological target: T2, Guanylate cyclase soluble subunit alpha-1 (Rattus norvegicus); assay: Activation of recombinant rat sGC alpha1 subunit expressed in CHO cells assessed as induction of [32P-cGMP] formation by measuring efficacy using alpha-[32P-GTP] as substrate measured after 6 mins by luminescence assay relative to control; format: cell-based; conditions: filed as activator
[15] = Half life in iv dosed Wistar rat measured up to 24 hrs by LC-MS analysis; format: ADME, organism-based; conditions: in vivo
[16] = Activation of recombinant rat sGC expressed in CHO cells by luminescence assay; format: cell-based; conditions: CHO
In short: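 Stable CHO reporter cell line overexpressing rat sGC; cGMP formation read as luminescence. EC50 from concentration–response. MEC taken as lowest concentration giving at least threefold increase in basal luminescence.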

bioavailability [1]: 78% | Activity (Cytochrome P450 1A2): Not Active | clearance [2]: 2.83 mL/min/kg | Vd [3]: 2 L/kg | MEC [4]: 10 nM | Vd [5]: 0.55 L/kg | bioavailability [6]: 100% | clearance [7]: 6.33 mL/min/kg | Activity [8]: 266 nM | half-life [9]: 8.3 h | Vd [10]: 2.1 L/kg | bioavailability [11]: 100% | clearance [12]: 0.833 mL/min/kg | half-life [13]: 9.3 h | Efficacy [14]: 63% | half-life [15]: 13 h | EC50 [16]: 43 nM
SMILES: C[C@H]([C@H](C(=O)Nc1cc(C[C@H](C)C(=O)O)ccc1Cl)c1ccc(Cl)cc1)C(F)(F)F

— ChEMBL document CHEMBL4808182, “Discovery of the Soluble Guanylate Cyclase Activator Runcaciguat (BAY 1101042)” (J Med Chem, 2021)
